Bioassay records: PubChem BioAssay, Broad Institute
dFosB activator: activators of delta FosB homodimer, primary screen, biochemical, fluorescence polarization, TAMRA-CDK5 oligo, single point; purified delta FosB; percent of positive-control signal above neutral wells; activation, % at 25 µM; Protein FosB (Mus musculus), P13346; 340,000 compounds, 0.99% hits;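 active = mean activation above about 17%, with every replicate also reaching it, limit read from the data, passing the limit was not always enough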
SR-BI DiI-HDL act: activators of SR-BI mediated DiI-HDL uptake, primary screen, ldlA[mSR-BI] CHO cells, DiI fluorescence; 3 h; 100 = double the neutral-control signal; activation, % at 12.5 µM; 320,000 compounds, 0.096% hits;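 active = mean replicate activation of at least 60% and every replicate at or above 60%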
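Test system: SR-BI-overexpressing, LDLR-lacking CHO cells; Medium: Ham's F12 with 0.5% BSA, HEPES 25 mM, pH 7.4; Schedule: 3 h, 37 °C; Technique: bottom-read fluorescence, 550/595 nm.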
RAD54 inh: inhibitors of human RAD54 branch migration, primary screen, biochemical, fluorescence, single point; RAD54 Holliday junction branch migration, FAM/BHQ fluorescence; inhibition, % at 10.4 µM; 360,000 compounds, 0.14% hits; AID 602329, 2012;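 active = mean normalized replicate activity at least 40 and at least half of replicates scoring 40 or more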;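 note: inhibitors cause a drop in the FAM fluorescence signal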
S100A4 MyoIIA: inhibitors of S100A4-myosin IIA peptide binding, primary screen, biochemical, fluorescence polarization, TAMRA-MyoIIA peptide. Protein S100-A4 (Homo sapiens), P26447. inhibition, % at 10.7 µM. 360,000 compounds, 0.14% hits. AID 652163, 2013;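 active = mean inhibition of at least 70% across replicates, with every replicate also reaching that level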
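Material: human S100A4 monomer with TAMRA-labelled myosin IIA peptide; buffer or medium: HEPES pH 7.2 with CaCl2, KCl, NaCl, DTT, Triton; compound dosing: one concentration per compound; schedule: 5 min incubation before reading; benchmarks: neutral control DMSO, positive control TFP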
SR-BI DiI inh: inhibitors of SR-BI mediated HDL lipid uptake, primary screen, ldlA[mSR-BI] cells, fluorescence, single point | Scavenger receptor class B member 1 (Mus musculus), Q61009 | ldlA[mSR-BI] CHO cells, DiI-HDL uptake fluorescence, 3 h | inhibition, % at 12.5 µM | 320,000 compounds, 0.96% hits | AID 488896, 2010;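 active = mean replicate inhibition of at least 70% and a set share of replicates each scoring 70 or more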
Target sequence (Q61009 whole entry, looked up): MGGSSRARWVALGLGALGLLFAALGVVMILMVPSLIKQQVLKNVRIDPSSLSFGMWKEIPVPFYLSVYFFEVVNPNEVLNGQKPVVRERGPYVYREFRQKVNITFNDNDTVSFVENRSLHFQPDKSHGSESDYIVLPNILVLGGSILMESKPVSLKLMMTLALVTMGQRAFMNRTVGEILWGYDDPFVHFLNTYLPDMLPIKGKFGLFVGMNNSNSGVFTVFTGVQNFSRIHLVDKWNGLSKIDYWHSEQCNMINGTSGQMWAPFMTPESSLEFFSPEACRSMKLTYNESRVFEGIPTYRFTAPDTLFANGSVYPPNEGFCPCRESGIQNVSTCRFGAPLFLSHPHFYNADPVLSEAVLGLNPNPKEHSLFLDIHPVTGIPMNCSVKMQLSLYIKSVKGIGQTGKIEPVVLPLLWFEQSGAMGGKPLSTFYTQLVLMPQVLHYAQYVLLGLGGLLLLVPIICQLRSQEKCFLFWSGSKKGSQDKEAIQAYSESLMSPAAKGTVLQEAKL
PvdQ acylase: P. aeruginosa PvdQ acylase inhibitors, primary screen, biochemical, fluorescence, plate reader and imaging, single point. PvdQ acylase [Pseudomonas aeruginosa LESB58]. inhibition, % at 10 µM. AID 488965, 2010. purified PvdQ acylase. 340,000 compounds, 0.063% hits; in the data active = inhibition above about 30%, passing the limit was not always enough
Each line names hits and unclear results; the compound was inactive in the other large screens. The list is not random: actives were taken first. Their share in the collection is about 1.6%.

C/C(CC(=O)Nc1ccc(Cl)c(C(F)(F)F)c1)=N\NC(=O)c1cc2ccccc2cc1O	SR-BI DiI inh 112 (no result: S100A4 MyoIIA)
CCN1C(=O)/C(=C2/Sc3ccccc3N2CC)S/C1=N\c1ncn[nH]1	SR-BI DiI inh 74
O=C(Cn1ncc2c([nH]c3ccccc32)c1=O)Nc1cccnc1	none
COc1ccccc1NC(=O)c1ccc2[nH]c(C)c(C)c2c1	SR-BI DiI inh 81
OC(c1cc(C(F)(F)F)nc2c(Cl)cc(Cl)cc12)C1CCCCN1 (centres undefined)	SR-BI DiI-HDL act 66
C/C=C/COC(=O)c1[nH]c2c(c1C)C(=O)CC(c1ccc(N(C)C)cc1)C2 (centres undefined)	dFosB activator 85
COCC(=O)N1[C@@H](C#N)[C@H](c2ccc(-c3cccc(F)c3)cc2)[C@@H]1CO	S100A4 MyoIIA 116 (no result: dFosB activator, SR-BI DiI-HDL act, SR-BI DiI inh, PvdQ acylase)
C=CCN1C(=O)/C(=C2/Sc3ccccc3N2CC)SC1=S	none
O=C(O)C[C@H]1C[C@H]2c3cc(NC(=O)CC4CC4)ccc3O[C@H]2[C@H](CO)O1	none (no result: dFosB activator, SR-BI DiI-HDL act, SR-BI DiI inh, PvdQ acylase)
CCCC(=O)Nc1ccc2c(c1)C(=O)N(C)C[C@H](OC)[C@H](C)CN(Cc1ccccc1)[C@H](C)CO2	S100A4 MyoIIA 96 (no result: dFosB activator, SR-BI DiI-HDL act, SR-BI DiI inh, PvdQ acylase)
Cc1[nH]c2c(ccc3cccnc32)c1C	none
O[C@@H](c1cc(C(F)(F)F)nc2c(C(F)(F)F)cccc12)[C@H]1CCCCN1	none
O=C1c2cccc3c([N+](=O)[O-])ccc(c23)C(=O)N1CCc1ccccn1	none
COc1cccc(S(=O)(=O)Nc2ccc3c(c2)[C@@H]2C[C@@H](CC(=O)N[C@@H](C)c4ccccc4)O[C@H](CO)[C@@H]2O3)c1	none (no result: dFosB activator, SR-BI DiI-HDL act, SR-BI DiI inh, PvdQ acylase)
CN1c2ccc(-c3ccccc3F)cc2[C@@H]2[C@@H](CCN2C(=O)Cc2ccccn2)[C@@H]1CO	none (no result: dFosB activator, SR-BI DiI-HDL act, SR-BI DiI inh, PvdQ acylase)
COc1ccc(CNC(=O)CN(C(=O)c2csnn2)c2cccc3c2CCCC3)cc1	SR-BI DiI inh 76
COC(=O)/C(=C(O)\C=C\c1ccccc1[N+](=O)[O-])c1nc2ccccc2[nH]1	SR-BI DiI inh 89
C[C@H]1CN([C@@H](C)CO)C(=O)Cc2cc(NC(=O)CCC(F)(F)F)ccc2O[C@H]1CN(C)Cc1ccc(-c2ccccc2)cc1	SR-BI DiI-HDL act 154
O=C(c1ccc(NS(=O)(=O)c2cccc([N+](=O)[O-])c2)cc1)N1CCN(C(=O)c2ccco2)CC1	SR-BI DiI-HDL act 63
O=C(Nc1ccccn1)c1cc(-c2cccnc2)nc2ccc(Br)cc12	none (no result: RAD54 inh)
COc1cc(C2C(C#N)=C(N)N(c3cccnc3)C3=C2C(=O)CCC3)ccc1O (centres undefined)	none
O=C(O)COc1ccc(/C=N/NC(=O)c2cn(-c3ccccc3)nc2-c2ccccc2)cc1	none
CN(C(=O)c1cccc(NC(=O)Cc2ccc(NC(=O)C3CCCN(C(=O)C4CCC4)C3)cc2)c1)C1CCCCC1 (centres undefined)	SR-BI DiI inh 88
N/C(=N\N=C/c1ccc(F)cc1)N/N=C\c1ccc(F)cc1	dFosB activator 26
C[C@@H]1CCCCO[C@@H](CN(C)C(=O)Nc2ccc3c(c2)OCO3)[C@H](C)CN([C@@H](C)CO)C(=O)c2cc(NC(=O)c3ccncc3)ccc2O1	none (no result: dFosB activator, SR-BI DiI-HDL act, SR-BI DiI inh, PvdQ acylase)
CCn1c(=NC(=O)c2cccc(N3C(=O)CCC3=O)c2)sc2c(OC)ccc(OC)c21	SR-BI DiI inh 91
CC(=O)N(C)C[C@H]1Oc2cc(-c3ccccc3F)ccc2S(=O)(=O)N([C@@H](C)CO)C[C@H]1C	none (no result: dFosB activator, SR-BI DiI-HDL act, SR-BI DiI inh, PvdQ acylase)
CCCC(=O)Nc1ccc2c(c1)C(=O)N(C)C[C@H](OC)[C@H](C)CN(Cc1ccccc1)[C@@H](C)CO2	S100A4 MyoIIA 98 (no result: dFosB activator, SR-BI DiI-HDL act, SR-BI DiI inh, PvdQ acylase)
